Key:
[1] = system: Human immunodeficiency virus 1; experiment: Antiviral activity against R5 tropic Human immunodeficiency virus 1 VB59 subtype C infected in human TZM-bl cells assessed as reduction in virus-induced cytopathic effect after 48 hrs by luminescence assay; type: functional, organism-based; details: Human immunodeficiency virus 1, VB59 subtype C, TZM-bl, 48 h; read-out: EC50
Method in brief: (§1)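 TZM-bl cells (HeLa-derived; CD4, CXCR4, CCR5; LTR-driven luciferase) seeded 1×10^4/well, left overnight at 37 °C, 5% CO2, then infected with 400 TCID50 virus for 2 h. Serial compound dilutions added in duplicate, only at levels giving >50% viability. […] Mean of two independent assays; nevirapine as positive control.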

[2] = Selectivity index, ratio of CC50 for human TZM-bl cells to EC50 for R5 tropic Human immunodeficiency virus 1 ADA5 subtype B; type: toxicity, cell-based; details: read-out: Ratio CC50/EC50
[3] = system: Human immunodeficiency virus; experiment: Inhibition of HIV reverse transcriptase at 100 ug/ml after 1 hr by ELISA relative to control
Method in brief: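 Kit ELISA for HIV RT. Template/primer, biotin- and DIG-labelled dNTPs and RT enzyme in lysis buffer incubated 1 h at 37 °C. Product captured on streptavidin, detected with anti-DIG-peroxidase and ABTS substrate, and read at 405 nm. Percent inhibition calculated against a no-inhibitor sample.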

[4] = Selectivity index, ratio of CC50 for human TZM-bl cells to EC50 for R5 tropic Human immunodeficiency virus 1 VB59 subtype C; type: toxicity, cell-based; details: read-out: Ratio CC50/EC50
[5] = system: Human immunodeficiency virus 1; experiment: Antiviral activity against R5 tropic Human immunodeficiency virus 1 ADA5 subtype B infected in human TZM-bl cells assessed as reduction in virus-induced cytopathic effect after 48 hrs by luminescence assay; type: functional, organism-based; details: Human immunodeficiency virus 1, ADA5 subtype B, TZM-bl, 48 h; read-out: EC50; method in brief: as §1
[6] = Selectivity index, ratio of CC50 for human TZM-bl cells to EC50 for X4 tropic Human immunodeficiency virus 1 UG070 subtype D; type: toxicity, cell-based; details: read-out: Ratio CC50/EC50
[7] = system: Human immunodeficiency virus 1; experiment: Antiviral activity against X4 tropic Human immunodeficiency virus 1 3B subtype B infected in human TZM-bl cells assessed as reduction in virus-induced cytopathic effect after 48 hrs by luminescence assay; type: functional, organism-based; details: Human immunodeficiency virus 1, 3B subtype B, TZM-bl, 48 h; read-out: EC50; method in brief: as §1
[8] = Cytotoxicity against human TZM-bl cells after 48 hrs by MTT assay; type: cell-based
Method in brief: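 TZM-bl cells seeded 1×10^4/well and left overnight at 37 °C, 5% CO2. Medium then replaced with a two-fold dilution series of compound in quadruplicate. […] Mean of three independent assays.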

[9] = system: Human immunodeficiency virus 1; experiment: Antiviral activity against X4 tropic Human immunodeficiency virus 1 UG070 subtype D infected in human TZM-bl cells assessed as reduction in virus-induced cytopathic effect after 48 hrs by luminescence assay; type: functional, organism-based; details: Human immunodeficiency virus 1, UG070 subtype D, TZM-bl, 48 h; read-out: EC50; method in brief: as §1
[10] = Selectivity index, ratio of CC50 for human TZM-bl cells to EC50 for X4 tropic Human immunodeficiency virus 1 3B subtype B; type: toxicity, cell-based; details: read-out: Ratio CC50/EC50

SMILES	EC50 [1] [µM]	selectivity ratio [2]	inhibition [3] [%]	selectivity ratio [4]	EC50 [5] [µM]	selectivity ratio [6]	EC50 [7] [µM]	CC50 at 48 h [8] [µM]	EC50 [9] [µM]	selectivity ratio [10]
COc1cc(OC)nc(N2C(=O)CSC2c2c(Cl)cccc2Cl)n1 (stereo not given)	0.12	855	76.8	662	0.1	427	0.07	85.4	0.2	1220
COc1cc(OC)nc(N2C(=O)CSC2c2c(F)cccc2F)n1 (stereo not given)	0.48	250	82.9	161	0.31	144	0.25	77.5	0.53	310
N#Cc1ccc(C2SCC(=O)N2c2ccc(C#N)cn2)cc1 (stereo not given)	80.1	1.71	30.4	1.59	74.2	1.2	53.6	128	106	2.38
N#Cc1ccc(NN2C(=O)CSC2c2c(Cl)cccc2Cl)cc1 (stereo not given)	25.7	12	22.2	2.54	5.42	1.76	30.3	65.3	36.9	2.14
Cc1cc(C)nc(N2C(=O)CSC2c2ccc(C#N)cc2)c1 (stereo not given)	46.5	5.62	37.9	3.18	26.4	2.9	40.4	148	51.1	3.66
O=C1CSC(c2c(F)cccc2F)N1Nc1ccccn1 (stereo not given)	16.8	5.56	64.7	5.36	16.2	3.69	17.3	90.1	24.4	5.19
N#Cc1ccc(NN2C(=O)CSC2c2c(F)cccc2F)cc1 (stereo not given)	48.9	1.58	34.5	0.86	26.6	0.74	42.6	42.2	56.9	1
COc1cccc(OC)c1C1SCC(=O)N1c1cc(C)c(Br)c(C)n1 (stereo not given)	2.48	56.8	85.5	34.6	1.51	36.3	2.22	85.8	2.36	38.6
Cc1cc(C)nc(N2C(=O)CSC2c2c(Cl)cccc2[N+](=O)[O-])c1 (stereo not given)	0.08	1740	91.5	1690	0.08	1690	0.02	139	0.08	6940
O=C1CSC(c2c(Cl)cccc2Cl)N1Nc1ccccn1 (stereo not given)	1.7	80.5	97.4	87.6	1.85	127	0.99	149	1.17	150
COc1cc(OC)nc(N2C(=O)CSC2c2c(OC)cccc2OC)n1 (stereo not given)	7.28	37.8	93.8	21.5	4.13	17.6	3.17	156	8.87	49.3
Cc1ccnc2c1NC(=O)c1cccnc1N2C1CC1 [NEVIRAPINE]	0.03	2060	99.2	2060	0.03	2060	0.03	76.1	0.03	2060
COc1cc(OC)nc(N2C(=O)CSC2c2c(Cl)cccc2[N+](=O)[O-])n1 (stereo not given)	0.22	366	79.4	367	0.22	298	0.1	80.6	0.27	806
Cc1ccc(S(=O)(=O)NN2C(=O)CSC2c2c(F)cccc2Cl)cc1 (stereo not given)	81.6	2.1	56.3	1.66	64.6	1.87	63.1	136	72.4	2.15
N#Cc1ccc(N2C(=O)CSC2c2c(Cl)cccc2Cl)nc1 (stereo not given)	< 7.13	13	42	8.4	4.62	8.4	20.5	60	7.13	2.92
COc1cc(OC)nc(N2C(=O)CSC2c2c(F)cccc2Cl)n1 (stereo not given)	0.32	614	95.4	307	0.16	409	0.18	98.2	0.24	545
O=C1CSC(c2c(F)cccc2Cl)N1Nc1ccccn1 (stereo not given)	5.31	40.2	97.5	28.7	3.79	32.7	2.1	153	4.66	72.7
O=C1CSC(c2c(F)cccc2F)N1c1ncnc2[nH]cnc12 (stereo not given)	38.6	1.45	70.4	1.05	27.8	0.71	36.3	40.5	56.5	1.11
